The source of these data is ChEMBL document CHEMBL1155278, “3,4-Diaryl-isoxazoles and -imidazoles as potent dual inhibitors of p38alpha mitogen activated protein kinase and casein kinase 1delta” (J Med Chem, 2009).

Test [1] deals with T1, Dual specificity tyrosine-phosphorylation-regulated kinase 3 (Homo sapiens) (UniProt O43781).
T1 sequence (whole entry): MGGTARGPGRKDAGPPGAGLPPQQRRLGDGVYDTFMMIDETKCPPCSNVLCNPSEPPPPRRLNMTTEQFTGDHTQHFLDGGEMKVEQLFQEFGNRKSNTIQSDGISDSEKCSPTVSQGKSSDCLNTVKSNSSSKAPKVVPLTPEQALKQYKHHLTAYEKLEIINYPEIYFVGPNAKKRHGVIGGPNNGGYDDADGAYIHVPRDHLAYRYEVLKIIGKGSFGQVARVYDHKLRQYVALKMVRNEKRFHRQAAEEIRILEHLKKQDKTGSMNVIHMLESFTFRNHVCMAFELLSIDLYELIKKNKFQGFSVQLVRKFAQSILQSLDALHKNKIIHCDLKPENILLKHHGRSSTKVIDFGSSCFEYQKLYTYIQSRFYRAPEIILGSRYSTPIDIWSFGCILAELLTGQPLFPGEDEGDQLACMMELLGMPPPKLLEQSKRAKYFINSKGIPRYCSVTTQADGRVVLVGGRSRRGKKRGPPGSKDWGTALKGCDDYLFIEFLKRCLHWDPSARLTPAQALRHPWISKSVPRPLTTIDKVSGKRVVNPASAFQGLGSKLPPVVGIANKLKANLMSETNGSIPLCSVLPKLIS
As to the kind of experiment: Inhibition of DYRK3 assessed as residual activity at 0.1 uM by Cherenkov counting relative to control in presence of 5 uM ATP. In a few lines: (§1)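 Single-concentration screen at 0.1 µM across a panel of 76 protein kinases. Each kinase was run at an ATP concentration approximating its ATP Km. Results are % mean residual activity versus control assays without compound (n = 3 ± SD).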

Test [2] deals with Rho-associated protein kinase 2 (Homo sapiens) (UniProt O75116). As to the kind of experiment: Inhibition of ROCK2 assessed as residual activity at 0.1 uM by Cherenkov counting relative to control in presence of 20 uM ATP. An outline of the steps: (§2)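 Single-concentration screen at 0.1 μM in a 76-kinase panel. ATP for each kinase was set near its Km for ATP. Residual activity is given as a percentage of control assays without compound, mean of n = 3 ± SD.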
Sequence of Rho-associated protein kinase 2 (Homo sapiens) (O75116 whole entry, looked up): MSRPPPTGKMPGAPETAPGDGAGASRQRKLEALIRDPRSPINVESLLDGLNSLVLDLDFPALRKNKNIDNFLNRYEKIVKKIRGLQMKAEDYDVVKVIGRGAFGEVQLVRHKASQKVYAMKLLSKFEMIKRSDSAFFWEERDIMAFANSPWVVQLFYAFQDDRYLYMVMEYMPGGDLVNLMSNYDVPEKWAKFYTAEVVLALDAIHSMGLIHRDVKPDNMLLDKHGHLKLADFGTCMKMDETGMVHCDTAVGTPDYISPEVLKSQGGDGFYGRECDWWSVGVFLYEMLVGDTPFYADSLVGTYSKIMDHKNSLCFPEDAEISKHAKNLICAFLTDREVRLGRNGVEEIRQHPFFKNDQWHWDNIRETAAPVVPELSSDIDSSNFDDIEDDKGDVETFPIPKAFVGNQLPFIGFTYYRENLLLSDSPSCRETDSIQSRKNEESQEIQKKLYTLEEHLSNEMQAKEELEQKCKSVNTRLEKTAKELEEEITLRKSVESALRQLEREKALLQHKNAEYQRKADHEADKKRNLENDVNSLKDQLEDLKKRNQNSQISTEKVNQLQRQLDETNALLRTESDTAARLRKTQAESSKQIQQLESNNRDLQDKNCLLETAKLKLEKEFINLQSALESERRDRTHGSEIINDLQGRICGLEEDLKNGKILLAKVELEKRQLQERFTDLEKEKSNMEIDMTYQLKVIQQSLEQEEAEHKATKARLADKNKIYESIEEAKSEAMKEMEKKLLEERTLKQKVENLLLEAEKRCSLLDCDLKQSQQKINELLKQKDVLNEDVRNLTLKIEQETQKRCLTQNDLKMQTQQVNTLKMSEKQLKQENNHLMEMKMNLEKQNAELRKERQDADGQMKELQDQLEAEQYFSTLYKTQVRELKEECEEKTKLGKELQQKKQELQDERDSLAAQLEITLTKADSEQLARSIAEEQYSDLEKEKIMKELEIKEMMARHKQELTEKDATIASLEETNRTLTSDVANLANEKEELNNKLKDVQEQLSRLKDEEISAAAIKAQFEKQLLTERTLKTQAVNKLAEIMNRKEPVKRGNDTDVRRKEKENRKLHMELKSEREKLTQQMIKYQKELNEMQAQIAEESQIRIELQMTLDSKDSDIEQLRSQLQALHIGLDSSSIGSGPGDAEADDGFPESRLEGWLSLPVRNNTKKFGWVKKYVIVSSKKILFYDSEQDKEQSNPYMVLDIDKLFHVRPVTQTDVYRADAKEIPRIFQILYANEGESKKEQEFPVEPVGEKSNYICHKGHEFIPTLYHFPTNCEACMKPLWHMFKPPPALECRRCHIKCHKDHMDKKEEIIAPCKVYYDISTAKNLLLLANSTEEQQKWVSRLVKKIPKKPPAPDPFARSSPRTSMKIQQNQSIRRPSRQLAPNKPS

In test [3] the target is Maternal embryonic leucine zipper kinase (Homo sapiens) (UniProt Q14680). As to the kind of experiment: Inhibition of MELK assessed as residual activity at 0.1 uM by Cherenkov counting relative to control in presence of 50 uM ATP. In a few lines:
(§3)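 Single-concentration selectivity screen at 0.1 μM against a panel of 76 protein kinases. Each kinase was run at an ATP level approximating its Km for ATP. Output is mean residual activity as % of the control assay without compound, n = 3 ± SD.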

For test [4], the target named is Mitogen-activated protein kinase 11 (Homo sapiens) (UniProt Q15759). Description: Inhibition of p38beta at 0.1 uM by Cherenkov counting. In a few lines: as §2
Sequence of Mitogen-activated protein kinase 11 (Homo sapiens) (Q15759 whole entry): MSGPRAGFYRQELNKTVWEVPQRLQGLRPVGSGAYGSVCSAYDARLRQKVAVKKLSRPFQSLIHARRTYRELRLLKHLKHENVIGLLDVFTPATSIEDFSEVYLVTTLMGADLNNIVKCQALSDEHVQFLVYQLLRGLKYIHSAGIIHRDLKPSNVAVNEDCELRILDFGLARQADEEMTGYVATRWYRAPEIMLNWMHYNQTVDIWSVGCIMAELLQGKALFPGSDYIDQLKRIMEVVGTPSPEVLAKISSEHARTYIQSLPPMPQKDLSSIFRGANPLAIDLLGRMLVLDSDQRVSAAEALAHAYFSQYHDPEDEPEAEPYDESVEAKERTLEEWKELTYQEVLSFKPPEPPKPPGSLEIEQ
The target in test [5] is T2, Serine/threonine-protein kinase Chk1 (Homo sapiens) (UniProt O14757).
T2 sequence (whole entry): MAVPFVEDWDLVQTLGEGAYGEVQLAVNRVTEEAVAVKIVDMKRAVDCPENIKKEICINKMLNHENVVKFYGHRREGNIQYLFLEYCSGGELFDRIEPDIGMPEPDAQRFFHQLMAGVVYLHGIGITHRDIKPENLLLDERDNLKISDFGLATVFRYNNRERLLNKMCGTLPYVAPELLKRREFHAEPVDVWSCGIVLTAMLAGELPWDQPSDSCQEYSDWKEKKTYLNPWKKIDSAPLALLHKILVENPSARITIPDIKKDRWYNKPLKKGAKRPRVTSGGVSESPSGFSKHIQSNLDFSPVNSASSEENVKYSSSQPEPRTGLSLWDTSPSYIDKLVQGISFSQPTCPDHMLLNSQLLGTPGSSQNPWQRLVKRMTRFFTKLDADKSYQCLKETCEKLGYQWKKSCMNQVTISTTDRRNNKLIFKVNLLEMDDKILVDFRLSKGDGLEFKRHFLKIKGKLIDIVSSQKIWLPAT
As to the kind of experiment: Inhibition of CHK1 assessed as residual activity at 0.1 uM by Cherenkov counting relative to control in presence of 20 uM ATP. An outline of the steps:
as §1

Test [6] has as its target Serine/threonine-protein kinase Nek6 (Homo sapiens) (UniProt Q9HC98). As to the kind of experiment: Inhibition of NEK6 assessed as residual activity at 0.1 uM by Cherenkov counting relative to control in presence of 50 uM ATP. An outline of the steps: as §3
In test [7] the target is MAP kinase-interacting serine/threonine-protein kinase 2 (Homo sapiens) (UniProt Q9HBH9). Description: Inhibition of MNK2 assessed as residual activity at 10 uM by Cherenkov counting relative to control in presence of 50 uM ATP.
Sequence of MAP kinase-interacting serine/threonine-protein kinase 2 (Homo sapiens) (Q9HBH9 whole entry, looked up): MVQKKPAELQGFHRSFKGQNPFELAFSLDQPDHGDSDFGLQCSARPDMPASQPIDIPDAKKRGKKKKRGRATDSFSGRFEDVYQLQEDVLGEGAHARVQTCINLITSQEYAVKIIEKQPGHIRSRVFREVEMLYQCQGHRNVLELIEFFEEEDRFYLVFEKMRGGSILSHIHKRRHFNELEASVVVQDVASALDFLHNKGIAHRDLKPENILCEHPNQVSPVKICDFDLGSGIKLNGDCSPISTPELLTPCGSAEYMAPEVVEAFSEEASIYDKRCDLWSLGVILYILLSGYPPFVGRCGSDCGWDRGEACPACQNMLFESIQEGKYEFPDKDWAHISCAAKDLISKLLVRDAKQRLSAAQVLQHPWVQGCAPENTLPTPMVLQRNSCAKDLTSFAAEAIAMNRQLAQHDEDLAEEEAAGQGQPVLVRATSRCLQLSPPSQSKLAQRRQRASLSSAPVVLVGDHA
Test [8] concerns the target RAC-alpha serine/threonine-protein kinase (Homo sapiens) (UniProt P31749). Description: Inhibition of PKBalpha assessed as residual activity at 10 uM by Cherenkov counting relative to control in presence of 5 uM ATP. An outline of the steps: (§4)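 Single-concentration profiling at 10 μM in a 78-kinase panel. Kinase activity is expressed as a percentage of control assays run without compound.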

Test [9] addresses T3, Serine/threonine-protein kinase D1 (Homo sapiens) (UniProt Q15139).
T3 sequence (whole entry): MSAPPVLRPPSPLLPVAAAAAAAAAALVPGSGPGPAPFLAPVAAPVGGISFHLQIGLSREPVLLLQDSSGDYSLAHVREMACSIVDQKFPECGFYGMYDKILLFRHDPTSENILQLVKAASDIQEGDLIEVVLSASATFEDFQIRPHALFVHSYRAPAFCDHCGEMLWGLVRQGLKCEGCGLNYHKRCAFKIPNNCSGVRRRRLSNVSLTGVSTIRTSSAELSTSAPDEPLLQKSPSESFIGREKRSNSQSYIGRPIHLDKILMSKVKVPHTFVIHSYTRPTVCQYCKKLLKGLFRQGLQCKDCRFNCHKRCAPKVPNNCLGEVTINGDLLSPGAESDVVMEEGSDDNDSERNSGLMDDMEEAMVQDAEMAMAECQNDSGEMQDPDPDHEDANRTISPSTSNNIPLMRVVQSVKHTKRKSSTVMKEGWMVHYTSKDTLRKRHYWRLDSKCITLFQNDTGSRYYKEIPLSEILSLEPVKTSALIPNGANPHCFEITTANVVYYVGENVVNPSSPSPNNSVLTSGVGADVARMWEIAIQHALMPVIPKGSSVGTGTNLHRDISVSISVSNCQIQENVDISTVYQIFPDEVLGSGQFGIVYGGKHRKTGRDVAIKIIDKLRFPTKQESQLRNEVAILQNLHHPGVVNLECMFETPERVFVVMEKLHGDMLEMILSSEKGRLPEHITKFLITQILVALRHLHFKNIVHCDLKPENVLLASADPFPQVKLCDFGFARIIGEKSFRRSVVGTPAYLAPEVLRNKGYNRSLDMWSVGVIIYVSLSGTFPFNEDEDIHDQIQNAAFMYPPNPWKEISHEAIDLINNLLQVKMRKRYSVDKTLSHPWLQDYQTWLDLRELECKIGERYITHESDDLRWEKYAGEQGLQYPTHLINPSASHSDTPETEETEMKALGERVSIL
As to the kind of experiment: Inhibition of PKD1 assessed as residual activity at 10 uM by Cherenkov counting relative to control in presence of 50 uM ATP. An outline of the steps: as §4

Sequence of RAC-alpha serine/threonine-protein kinase (Homo sapiens) (P31749 whole entry): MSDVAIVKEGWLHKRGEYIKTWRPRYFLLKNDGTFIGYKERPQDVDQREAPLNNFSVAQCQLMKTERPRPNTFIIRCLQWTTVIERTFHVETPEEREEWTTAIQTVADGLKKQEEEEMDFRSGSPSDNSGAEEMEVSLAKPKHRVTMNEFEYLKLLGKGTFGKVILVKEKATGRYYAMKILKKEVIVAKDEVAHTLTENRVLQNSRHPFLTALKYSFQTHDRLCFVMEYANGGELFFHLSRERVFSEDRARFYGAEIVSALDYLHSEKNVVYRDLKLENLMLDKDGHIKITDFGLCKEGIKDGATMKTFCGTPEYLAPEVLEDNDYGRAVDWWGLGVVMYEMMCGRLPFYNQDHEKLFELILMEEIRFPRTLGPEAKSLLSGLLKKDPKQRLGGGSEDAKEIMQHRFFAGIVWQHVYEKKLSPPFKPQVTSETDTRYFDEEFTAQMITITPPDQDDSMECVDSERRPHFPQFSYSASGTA
Sequence of Maternal embryonic leucine zipper kinase (Homo sapiens) (Q14680 whole entry, looked up): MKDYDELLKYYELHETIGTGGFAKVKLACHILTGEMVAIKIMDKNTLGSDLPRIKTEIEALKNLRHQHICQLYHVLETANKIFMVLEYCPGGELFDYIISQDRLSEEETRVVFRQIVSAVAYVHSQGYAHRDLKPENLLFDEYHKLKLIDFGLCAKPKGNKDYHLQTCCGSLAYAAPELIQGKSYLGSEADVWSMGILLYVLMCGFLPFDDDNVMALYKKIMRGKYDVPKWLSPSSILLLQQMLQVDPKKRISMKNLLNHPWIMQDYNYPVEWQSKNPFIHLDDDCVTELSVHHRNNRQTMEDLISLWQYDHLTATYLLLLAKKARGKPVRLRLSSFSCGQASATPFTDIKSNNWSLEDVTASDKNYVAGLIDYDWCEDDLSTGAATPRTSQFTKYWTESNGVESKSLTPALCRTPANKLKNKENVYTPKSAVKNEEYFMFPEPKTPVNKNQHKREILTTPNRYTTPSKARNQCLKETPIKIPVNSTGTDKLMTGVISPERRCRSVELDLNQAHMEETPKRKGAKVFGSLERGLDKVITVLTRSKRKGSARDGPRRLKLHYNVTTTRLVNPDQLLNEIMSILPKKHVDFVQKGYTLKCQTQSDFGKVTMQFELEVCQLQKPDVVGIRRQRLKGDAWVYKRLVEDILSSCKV
Sequence of Serine/threonine-protein kinase Nek6 (Homo sapiens) (Q9HC98 whole entry): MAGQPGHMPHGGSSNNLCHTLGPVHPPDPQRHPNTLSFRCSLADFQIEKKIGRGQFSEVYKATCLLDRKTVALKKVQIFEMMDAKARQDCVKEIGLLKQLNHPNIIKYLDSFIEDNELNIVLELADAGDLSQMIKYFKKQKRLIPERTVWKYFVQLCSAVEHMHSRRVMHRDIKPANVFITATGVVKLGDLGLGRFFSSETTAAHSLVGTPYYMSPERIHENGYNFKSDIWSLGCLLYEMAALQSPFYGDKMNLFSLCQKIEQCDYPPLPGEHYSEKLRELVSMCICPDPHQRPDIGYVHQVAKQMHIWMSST

A word on the inhibition: it is the percentage by which the read-out fell short of the control. Lower therefore signals little suppression. `COc1ccc(/C=C/C(=O)Nc2cc(-c3[nH]c(SC)nc3-c3ccc(F)cc3)ccn2)c(OC)c1`: the Activity stood at 104% in test [1]; 81% in test [2]; 81% in test [3]; 80% in test [5]; 90% in test [6]. The molecule further displayed an inhibition in test [4] of 83%.
Regarding `CC(C)c1onc(-c2ccc(F)cc2)c1-c1ccncc1`, the Activity in test [7] is 110%; in [8], 94%; in [9] it was 60%.
For `CC(C)c1noc(-c2ccc(F)cc2)c1-c1ccncc1`, the Activity in test [7] was 101%; in test [8], 94%; in [9], 89%.
`COc1ccc(/C=C/C(=O)Nc2cc(-c3[nH]c([S+](C)[O-])nc3-c3ccc(F)cc3)ccn2)c(OC)c1` (stereo not drawn): the Activity in [1] came to 90%; in test [2], 88%; in [3] it was 92%; in [5], 88%; in test [6], 111%. The inhibition in test [4] worked out at 54%.
